HCV NS3 hel inh – inhibitors of Hepatitis C virus NS3 helicase; AID 1800; NS3 helicase DNA unwinding, Cy5 molecular beacon fluorescence; inhibition, % at 10.9 µM; 290,000 compounds, 0.56% hits;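 active = inhibition above the mean of all tested compounds plus 3 SD, set per campaign, cut at about 35% in these data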
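Control set: DMSO versus 110 µM thioflavine S; Material: NS3 helicase fragment of HCV; Measured by: Cy5 fluorescence at 0 and 60 min, beacon hairpin quenching; Read-out basis: percent inhibition from t60/t0 fluorescence ratio; Times: reaction time 60 min, 25 °C; Repeats: single replicate; Compound dosing: single dose, 10.9 µM nominal final, DMSO 0.8% final.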
FID counter – counter-screen for HCV NS3 helicase inhibitors: DNA intercalator displacement; DNA fluorescent intercalator displacement, fluorescence; inhibition, % at 7.9 µM; 290,000 compounds, 0.17% hits; in the data active = inhibition above about 37%;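 note: higher means more ethidium bromide displaced from hairpin DNA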
GRIN3A LBD mod – modulators (binders) of human NR3A ligand-binding domain; NR3A LBD differential scanning fluorimetry, Tm shift; 0% = protein alone, 100% = glycine-bound protein; Tm shift relative to glycine control, % at 25 µM; 340,000 compounds, 2.5% hits;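 active = melting temperature shift of at least 10% of the positive control shift, at one fixed dose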
FGF22 binding – shifts melting point of recombinant human FGF22; Q9HCT0; recombinant FGF22 thermal shift, SYPRO orange fluorescence; percent of sucrose octasulfate shift, DMSO zero; activity (Tm shift, normalised), % at 9.99 µM; 340,000 compounds, 1.5% hits; AID 651658;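 active = mean Tm shift, scaled 0 neutral to 100 positive control, at about 1.3% or above, every replicate too, limit read from the data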
Target sequence (Q9HCT0 whole entry, looked up): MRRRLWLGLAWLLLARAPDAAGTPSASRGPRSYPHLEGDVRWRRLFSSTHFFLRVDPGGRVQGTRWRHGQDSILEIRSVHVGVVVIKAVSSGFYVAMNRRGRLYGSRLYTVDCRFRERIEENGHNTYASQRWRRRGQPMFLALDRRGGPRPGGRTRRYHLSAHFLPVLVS
ZTA counter – blocks Epstein-Barr virus ZTA, an EBNA-1 counter-screen | ZTA-DNA binding, fluorescence polarization | inhibition, % at 11 µM | 320,000 compounds, 0.15% hits; in the data active = inhibition above about 33%
Target sequence (P03206 whole entry, looked up): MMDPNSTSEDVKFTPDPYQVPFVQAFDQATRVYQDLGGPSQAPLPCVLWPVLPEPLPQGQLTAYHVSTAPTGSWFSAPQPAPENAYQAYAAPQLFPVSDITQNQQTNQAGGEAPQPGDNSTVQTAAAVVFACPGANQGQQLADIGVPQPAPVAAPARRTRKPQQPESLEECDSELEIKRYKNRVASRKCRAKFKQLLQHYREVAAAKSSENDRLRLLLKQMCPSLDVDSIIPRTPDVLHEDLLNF
EBNA-1 inh – blocks EBNA-1 binding to DNA; EBNA-1 DNA binding, fluorescence polarization; inhibition, % at 14.8 µM; 300,000 compounds, 0.34% hits; in the data active = inhibition above about 28%
Numbers stand for hits. Hits are enriched below; roughly 3.6% of the tested compounds scored in any of these assays.

Screening COC(=O)N/N=C/c1ccc(OC(=O)/C=C/c2ccco2)cc1 returned HCV NS3 hel inh inactive, FID counter inactive, GRIN3A LBD mod 11, FGF22 binding inactive, ZTA counter inactive and EBNA-1 inh inactive.
Screening O=C(Nc1cccc([N+](=O)[O-])c1)C1CC(=O)N(C2CCCCC2)C1 (configuration not stated) returned HCV NS3 hel inh inactive, FID counter inactive, GRIN3A LBD mod 14, FGF22 binding inactive, ZTA counter inactive and EBNA-1 inh inactive.
`COCCCNC(=O)[C@@]1(Cc2ccccc2N=[N+]=[N-])N=C(c2ccc(OCCCO)cc2)O[C@H]1c1ccccc1N=[N+]=[N-]` gave FGF22 binding inactive.
CCC(=O)Nc1ccc2c(c1)OC[C@@H](C)N(C(=O)Cc1ccccn1)C[C@@H](C)[C@H](OC)CN(C)C2=O was read as FGF22 binding inactive.
Screening O=C(CCNC(=O)c1ccccc1)Nc1ccc(F)c(Cl)c1 returned HCV NS3 hel inh inactive, FID counter inactive, GRIN3A LBD mod inactive, FGF22 binding 44, ZTA counter inactive and EBNA-1 inh inactive.
For Cc1ccc2c(c1)NC(=O)c1cc([N+](=O)[O-])ccc1O2 the results were HCV NS3 hel inh inactive, FID counter inactive, GRIN3A LBD mod inactive, FGF22 binding inactive, ZTA counter inactive and EBNA-1 inh inactive.
Cc1cc(F)ccc1NC(=O)c1ccc(NS(=O)(=O)c2cc(C(C)(C)C)ccc2C)cc1 was read as HCV NS3 hel inh inactive, FID counter inactive, GRIN3A LBD mod inactive, ZTA counter inactive and EBNA-1 inh inactive.
For C[C@@H]1CCCCO[C@@H](CN(C)C(=O)Nc2cccc3ccccc23)[C@H](C)CN([C@H](C)CO)C(=O)c2cc(NC(=O)Nc3ccc4c(c3)OCO4)ccc2O1 the results were FGF22 binding inactive.
Screening CNC(=O)c1c(NC(=O)CCS(=O)(=O)c2ccc(Cl)cc2)sc2c1CCN(C(=O)OC)C2 returned GRIN3A LBD mod 10, FGF22 binding inactive, ZTA counter inactive and EBNA-1 inh inactive.
Screening C=Cc1cccc(NC(=O)c2ccc(NC(=O)c3ccco3)cc2)c1 returned HCV NS3 hel inh inactive, FID counter inactive, GRIN3A LBD mod 31, FGF22 binding inactive, ZTA counter inactive and EBNA-1 inh inactive.
COc1ccc(/C=C2\SC(=S)N(CCCC(=O)NNC(=O)c3ccccc3O)C2=O)cc1 was read as HCV NS3 hel inh inactive, FID counter inactive, GRIN3A LBD mod inactive, FGF22 binding inactive, ZTA counter inactive and EBNA-1 inh inactive.
O=[N+]([O-])c1ccc(NN=C(C2CC2)C2CC2)c([N+](=O)[O-])c1 was read as FGF22 binding inactive.
COc1ccc2c3c([nH]c2c1)[C@H](CO)N(C(=O)c1cccc(F)c1)CC31CN(C(=O)c2cccc(F)c2)C1 was read as FGF22 binding inactive.
CO[C@@H]1CN(C)C(=O)c2ccc(NC(=O)C3CCOCC3)cc2OC[C@@H](C)N(C(=O)Nc2ccc(C(F)(F)F)cc2)C[C@H]1C was read as FGF22 binding inactive.
`CC(=O)Nc1ccc(C(=O)Nc2nc(-c3cccnc3)cs2)cc1` gave HCV NS3 hel inh inactive, FID counter inactive, GRIN3A LBD mod inactive, FGF22 binding 43, ZTA counter inactive and EBNA-1 inh inactive.
For COc1ccccc1NS(=O)(=O)c1ccc(NC(=O)N2CCCCC2)cc1 the results were HCV NS3 hel inh inactive, FID counter inactive, GRIN3A LBD mod 13, FGF22 binding inactive, ZTA counter inactive and EBNA-1 inh inactive.
`COc1cc(CCC(=O)OCC(=O)N(CC(C)C)C2CCS(=O)(=O)C2)cc(OC)c1OC` (configuration not stated) gave GRIN3A LBD mod inactive and FGF22 binding inactive.
Screening O=C1C2C3C=CC(CC3)C2S(=O)(=O)C2C3C=CC(CC3)C12 (configuration not stated) returned FGF22 binding 44.
`C[C@H](CO)N1C[C@H](C)[C@H](CN(C)Cc2ccc(C(F)(F)F)cc2)Oc2ccc(NC(=O)Nc3ccc4c(c3)OCO4)cc2C1=O` gave FGF22 binding inactive.
Screening O=C(C[n+]1ccc(-c2nnc3n2CCC3)cc1)c1ccc(Cl)c(Cl)c1 returned HCV NS3 hel inh inactive, FID counter inactive, GRIN3A LBD mod 13, FGF22 binding inactive, ZTA counter inactive and EBNA-1 inh inactive.
For CCCNC(=O)Nc1ccc2c(c1)OC[C@H](C)N(Cc1cncnc1)C[C@@H](C)[C@@H](OC)CN(C)C2=O the results were FGF22 binding inactive.
`C[C@H](CO)N1C[C@H](C)[C@H](CN(C)C(=O)CC2CC2)Oc2cc(-c3cncnc3)ccc2S1(=O)=O` gave FGF22 binding inactive.
Screening Cc1ccc(NC(=O)c2nc[nH]c2C(=O)N(C)CCO)cc1 returned FGF22 binding inactive.
Screening O=C(NCc1ccc2c(c1)OCO2)[C@@H]1[C@@H](CO)[C@@H]2Cn3c(cccc3=O)[C@H]1N2Cc1ccccc1 returned FGF22 binding inactive.
CCN(CC)Cc1cc(Nc2ccnc3cc(Cl)ccc23)ccc1O was read as HCV NS3 hel inh inactive, FID counter 69, GRIN3A LBD mod inactive, FGF22 binding inactive, ZTA counter inactive and EBNA-1 inh inactive.
Screening CC(=O)Nc1ccc(NC(=O)c2ccc(NS(=O)(=O)c3cc(C(C)(C)C)ccc3C)cc2)cc1 returned HCV NS3 hel inh inactive, FID counter inactive, GRIN3A LBD mod 17, FGF22 binding inactive, ZTA counter inactive and EBNA-1 inh inactive.
Screening C=CCC[C@H](Cc1ccc(F)cc1)C(=O)OC[C@@H](NC(=O)[C@@H](CC=C)CC(=O)N[C@@H](CO)Cc1ccccc1)C(C)(C)C returned GRIN3A LBD mod 31 and FGF22 binding 6.2.
`CC(=O)Nc1ccc(Nc2cc(C)c3ccccc3n2)cc1` gave HCV NS3 hel inh inactive, FID counter inactive, GRIN3A LBD mod 12.6, ZTA counter inactive and EBNA-1 inh inactive.
COc1ccc(/C=C/c2nc(N)nc(-c3ccccc3O)n2)cc1OC was read as HCV NS3 hel inh inactive, FID counter inactive, GRIN3A LBD mod 28, FGF22 binding inactive, ZTA counter inactive and EBNA-1 inh inactive.
`CCOC(=O)C(C)On1c(-c2cccc(Cl)c2)nc2ccc([N+](=O)[O-])cc21` (configuration not stated) gave HCV NS3 hel inh inactive, FID counter inactive, GRIN3A LBD mod 10.0, ZTA counter inactive and EBNA-1 inh inactive.
Screening N#C[C@@H]1[C@@H](c2ccccc2-c2cccc(F)c2)[C@@H](CO)N1C(=O)C1CCC1 returned FGF22 binding inactive.
Screening Cc1cc(Oc2ccc(=O)n(C)n2)nc(SCc2ccccc2)n1 returned HCV NS3 hel inh inactive, FID counter inactive, GRIN3A LBD mod inactive, FGF22 binding 43.3, ZTA counter inactive and EBNA-1 inh inactive.

From PubChem
